ChEMBL document CHEMBL4387724, “2-Pyridineformamide N(4)-ring incorporated thiosemicarbazones inhibit MCF-7 cells by inhibiting JNK pathway” (Bioorg Med Chem Lett, 2019)
The source made the active and inactive calls. No cut-off for these calls is given here.

What was measured:
MCF7 [1] = test: Cytotoxicity against human MCF7 cells assessed as reduction in cell growth incubated for 72 hrs by MTT assay; assay type: functional, cell-based; settings: MCF7, 72 h
Procedure, shortened: (§1)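 Cells grown in DMEM with 10% FBS and penicillin-streptomycin at 37 °C, 5% CO2, seeded at 3000 cells/well and attached overnight. Screening series given at 1, 3, 10, 100 μM; follow-up agent at 100 nM–3 μM; both 72 h, with 0.1% DMSO vehicle. MTT (5 mg/mL stock) added for 3 h at 37 °C, formazan dissolved in DMSO, absorbance read at 570 nm. Viability expressed as % of DMSO-treated wells from replicates.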

A-431 [2] = test: Cytotoxicity against human A431 cells assessed as reduction in cell growth incubated for 72 hrs by MTT assay; assay type: functional, cell-based; settings: A-431, 72 h; procedure, shortened: as §1
A-375 [3] = test: Cytotoxicity against human A375 cells assessed as reduction in cell growth incubated for 72 hrs by MTT assay; assay type: functional, cell-based; settings: A-375, 72 h; procedure, shortened: as §1
HeLa [4] = test: Cytotoxicity against human HeLa cells assessed as reduction in cell growth incubated for 72 hrs by MTT assay; assay type: functional, cell-based; procedure, shortened: as §1
A-375 [5] = test: Cytotoxicity against human A375 cells assessed as reduction in cell growth at 1 uM incubated for 72 hrs by MTT assay relative to control; assay type: functional; settings: A-375, 72 h, read-out: GI; procedure, shortened: as §1
A-375 [6] = test: Cytotoxicity against human A375 cells assessed as reduction in cell growth at 3 uM incubated for 72 hrs by MTT assay relative to control; assay type: functional; settings: A-375, 72 h, read-out: GI; procedure, shortened: as §1
A-375 [7] = test: Cytotoxicity against human A375 cells assessed as reduction in cell growth at 10 uM incubated for 72 hrs by MTT assay relative to control; assay type: functional; settings: A-375, 72 h, read-out: GI; procedure, shortened: as §1
A-375 [8] = test: Cytotoxicity against human A375 cells assessed as reduction in cell growth at 30 uM incubated for 72 hrs by MTT assay relative to control; assay type: functional; settings: A-375, 72 h, read-out: GI
A-375 [9] = test: Cytotoxicity against human A375 cells assessed as reduction in cell growth at 100 uM incubated for 72 hrs by MTT assay relative to control; assay type: functional; settings: A-375, 72 h, read-out: GI; procedure, shortened: as §1
A-431 [10] = test: Cytotoxicity against human A431 cells assessed as reduction in cell growth at 1 uM incubated for 72 hrs by MTT assay relative to control; assay type: functional; settings: A-431, 72 h, read-out: GI; procedure, shortened: as §1
A-431 [11] = test: Cytotoxicity against human A431 cells assessed as reduction in cell growth at 3 uM incubated for 72 hrs by MTT assay relative to control; assay type: functional; settings: A-431, 72 h, read-out: GI; procedure, shortened: as §1
A-431 [12] = test: Cytotoxicity against human A431 cells assessed as reduction in cell growth at 10 uM incubated for 72 hrs by MTT assay relative to control; assay type: functional; settings: A-431, 72 h, read-out: GI; procedure, shortened: as §1
A-431 [13] = test: Cytotoxicity against human A431 cells assessed as reduction in cell growth at 30 uM incubated for 72 hrs by MTT assay relative to control; assay type: functional; settings: A-431, 72 h, read-out: GI
A-431 [14] = test: Cytotoxicity against human A431 cells assessed as reduction in cell growth at 100 uM incubated for 72 hrs by MTT assay relative to control; assay type: functional; settings: A-431, 72 h, read-out: GI; procedure, shortened: as §1
HeLa [15] = test: Cytotoxicity against human HeLa cells assessed as reduction in cell growth at 1 uM incubated for 72 hrs by MTT assay relative to control; assay type: functional; settings: read-out: GI; procedure, shortened: as §1
HeLa [16] = test: Cytotoxicity against human HeLa cells assessed as reduction in cell growth at 3 uM incubated for 72 hrs by MTT assay relative to control; assay type: functional; settings: read-out: GI; procedure, shortened: as §1
HeLa [17] = test: Cytotoxicity against human HeLa cells assessed as reduction in cell growth at 10 uM incubated for 72 hrs by MTT assay relative to control; assay type: functional; settings: read-out: GI; procedure, shortened: as §1
HeLa [18] = test: Cytotoxicity against human HeLa cells assessed as reduction in cell growth at 30 uM incubated for 72 hrs by MTT assay relative to control; assay type: functional; settings: read-out: GI
HeLa [19] = test: Cytotoxicity against human HeLa cells assessed as reduction in cell growth at 100 uM incubated for 72 hrs by MTT assay relative to control; assay type: functional; settings: read-out: GI; procedure, shortened: as §1
MCF7 [20] = test: Cytotoxicity against human MCF7 cells assessed as reduction in cell growth at 1 uM incubated for 72 hrs by MTT assay relative to control; assay type: functional; settings: MCF7, 72 h, read-out: GI; procedure, shortened: as §1
MCF7 [21] = test: Cytotoxicity against human MCF7 cells assessed as reduction in cell growth at 3 uM incubated for 72 hrs by MTT assay relative to control; assay type: functional; settings: MCF7, 72 h, read-out: GI; procedure, shortened: as §1
MCF7 [22] = test: Cytotoxicity against human MCF7 cells assessed as reduction in cell growth at 10 uM incubated for 72 hrs by MTT assay relative to control; assay type: functional; settings: MCF7, 72 h, read-out: GI; procedure, shortened: as §1
MCF7 [23] = test: Cytotoxicity against human MCF7 cells assessed as reduction in cell growth at 30 uM incubated for 72 hrs by MTT assay relative to control; assay type: functional; settings: MCF7, 72 h, read-out: GI
MCF7 [24] = test: Cytotoxicity against human MCF7 cells assessed as reduction in cell growth at 100 uM incubated for 72 hrs by MTT assay relative to control; assay type: functional; settings: MCF7, 72 h, read-out: GI; procedure, shortened: as §1
MCF7 [25] = test: Antiproliferative activity against human MCF7 cells assessed as induction of cell death at 100 nM to 3 uM incubated for 48 hrs by propidium iodide based flow cytometry; assay type: functional
Procedure, shortened: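 MCF7 cells in DMEM with 10% FBS at 37 °C, 5% CO2, 30,000 cells/well in six-well plates, exposed to 100 nM, 300 nM, 1 μM or 3 μM (0.1% DMSO vehicle) for 48 h per legend (72 h per methods note). Harvested, washed in PBS, stained with propidium iodide (5 μg/mL) 20 min at 4 °C, and % dead cells read by flow cytometry against DMSO control.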

MCF7 [26] = test: Cytotoxicity against human MCF7 cells assessed as reduction in cell growth at 100 nM to 3 uM incubated for 72 hrs by MTT assay; assay type: functional, cell-based; procedure, shortened: as §1
MCF7 [27] = test: Antiproliferative activity against human MCF7 cells assessed as inhibition of colony formation at 100 nM to 3 uM incubated for 21 days with every 72 hrs media was change treatment by crystal violet staining based assay; assay type: functional, cell-based
Procedure, shortened: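 MCF7 cells seeded at 500 cells/well (legend: 1200/well) in six-well plates, left to adhere overnight, then dosed at 100 nM–3 μM. Medium and compound renewed every 72 h over 21 days. Colonies washed with PBS, fixed in 3.7% formaldehyde 20 min, stained with 0.4% crystal violet, rinsed in PBS, then counted.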

MCF7 [28] = test: Induction of apoptosis in human MCF7 cells assessed as increase in Bax protein expression at 100 nM to 3 uM incubated for 48 hrs by immunoblot method; assay type: functional, cell-based
Procedure, shortened: (§2)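 MCF7 cells seeded at 1.25×10^5 per well in six-well plates and treated at 100 nM–3 μM for 48 h per legend (72 h per methods note). Lysed in 2X SDS buffer and sonicated; protein quantified by BCA. 20–25 µg run on 12% SDS gels and transferred to PVDF. Blocked in 5% BSA/TBST, primary antibodies overnight, secondary 1 h, ECL detection, β-actin as loading control.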

MCF7 [29] = test: Induction of apoptosis in human MCF7 cells assessed as reduction in Bcl2 protein expression at 100 nM to 3 uM incubated for 48 hrs by immunoblot method; assay type: functional, cell-based; procedure, shortened: as §2
MCF7 [30] = test: Induction of apoptosis in human MCF7 cells assessed as downregulation of JNK1 protein expression at 100 nM to 3 uM incubated for 48 hrs by immunoblot method; assay type: functional, cell-based; procedure, shortened: as §2
MCF7 [31] = test: Induction of apoptosis in human MCF7 cells assessed as effect on pro-caspase-3 expression at 100 nM to 3 uM incubated for 48 hrs by immunoblot method; assay type: functional, cell-based; procedure, shortened: as §2
MCF7 [32] = test: Induction of apoptosis in human MCF7 cells assessed as effect on PARP1 protein expression at 100 nM to 3 uM incubated for 48 hrs by immunoblot method; assay type: functional, cell-based; procedure, shortened: as §2
MCF7 [33] = test: Induction of apoptosis in human MCF7 cells assessed as downregulation of c-Jun protein expression 100 nM to 3 uM incubated for 48 hrs by immunoblot method; assay type: functional, cell-based; procedure, shortened: as §2

Compound | IC50 (MCF7 [1]) [nM] | IC50 (A-431 [2]) [nM] | IC50 (A-375 [3]) [nM] | IC50 (HeLa [4]) [nM] | inhibition of growth at 1 µM (A-375 [5]) [%] | inhibition of growth at 3 µM (A-375 [6]) [%] | inhibition of growth at 10 µM (A-375 [7]) [%] | inhibition of growth at 30 µM (A-375 [8]) [%] | inhibition of growth at 100 µM (A-375 [9]) [%] | inhibition of growth at 1 µM (A-431 [10]) [%] | inhibition of growth at 3 µM (A-431 [11]) [%] | inhibition of growth at 10 µM (A-431 [12]) [%] | inhibition of growth at 30 µM (A-431 [13]) [%] | inhibition of growth at 100 µM (A-431 [14]) [%] | inhibition of growth at 1 µM (HeLa [15]) [%] | inhibition of growth at 3 µM (HeLa [16]) [%] | inhibition of growth at 10 µM (HeLa [17]) [%] | inhibition of growth at 30 µM (HeLa [18]) [%] | inhibition of growth at 100 µM (HeLa [19]) [%] | inhibition of growth at 1 µM (MCF7 [20]) [%] | other results
N/C(=N\NC(=S)N1CCCC1)c1ccc(F)cn1 | 900 | 1000 | 860 | 1800 | 57.9 | 81.8 | 82.3 | 83.2 | 86.6 | 50.7 | 72.2 | 78.7 | 83.3 | 85.6 | 62.8 | 77.7 | 72.7 | 81.2 | 85.4 | 51 | inhibition of growth at 3 µM (MCF7 [21]): 52.6%; inhibition of growth at 10 µM (MCF7 [22]): 54.5%; inhibition of growth at 30 µM (MCF7 [23]): 60.6%; inhibition of growth at 100 µM (MCF7 [24]): 73%; Activity (MCF7 [25]): Dose-dependent effect; Activity (MCF7 [26]): Dose-dependent effect; inhibition (MCF7 [27]): Dose-dependent effect; Activity (MCF7 [28]): Active; Activity (MCF7 [29]): Active; Activity (MCF7 [30]): Dose-dependent effect; Activity (MCF7 [31]): Active; Activity (MCF7 [32]): Active; Activity (MCF7 [33]): Dose-dependent effect
N/C(=N\NC(=S)N1CCN(c2ccccn2)CC1)c1ccccn1 | 13700 | 4300 | 700 | 8600 | 70 | 73.7 | 74.4 | 81 | 86.8 | 11.6 | 45.8 | 69 | 74.9 | 91.9 | 16.7 | 24.4 | 56.1 | 78.9 | 85.6 | 36 | inhibition of growth at 3 µM (MCF7 [21]): 37.2%; inhibition of growth at 10 µM (MCF7 [22]): 46.4%; inhibition of growth at 30 µM (MCF7 [23]): 65.3%; inhibition of growth at 100 µM (MCF7 [24]): 68.3%
N/C(=N\NC(=S)N1CCCC1)c1ccccn1 | 3600 | 1700 | 600 | 6200 | 65.7 | 80 | 83.9 | 86 | 87.8 | 39.8 | 70.9 | 77.2 | 85.2 | 83.8 | 24.7 | 38.5 | 63.5 | 84.5 | 89.1 | 45.9 | inhibition of growth at 3 µM (MCF7 [21]): 49.8%; inhibition of growth at 10 µM (MCF7 [22]): 51.7%; inhibition of growth at 30 µM (MCF7 [23]): 54.6%; inhibition of growth at 100 µM (MCF7 [24]): 74.9%
